Series [1] in a line: Half life in mouse plasma at 20 uM by RP-UPLC-UV method. The format is ADME, cell-free. An outline of the steps: (§1)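 Reconstituted lyophilized human or mouse plasma mixed about 1:1 with PBS and pre-warmed to 37 °C. Compound added to 20 µM final. […] Procaine (human) and diltiazem (mouse) as controls.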
Series [2] has as its system Mus musculus. Description: Antiarthritic activity in collagen-induced DBA/1J mouse arthritis model assessed as decrease in incidence of arthritis at 9.7 mg/kg, ip administered daily for 2 weeks starting on day 27 post first immunization measured thrice per week during compound dosing relative to control. The format is functional, organism-based. The procedure, abridged:
(§2)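 Male DBA/1J mice (8–9 wk, n = 8/group). Arthritis induced by intradermal tail-base immunization with 100 µg chicken type-II collagen in CFA on day −1, with a 50 µg boost on day 21. Daily i.p. dosing in 2% DMSO/PBS for 14 days from day 27. Blinded scoring three times weekly, 0–15 per limb (max 60). Vehicle group as control. Mann-Whitney test.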

Series [3] is described as follows: Metabolic stability in mouse plasma at 20 uM after 8 hrs by RP-UPLC-UV method. In kind it is ADME, cell-free. Conditions: read-out: Stability. The procedure, abridged: as §1
A short description of series [4]: Prodrug activation in DMSO/PBS mixture assessed as formation of methotrexate at 50 uM after <3 hrs in presence of 0.5 mM H2O2 by RP-UPLC-MS method. An outline of the steps:
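50 µM prodrug in 30% DMSO/PBS pH 7.4 at 37 °C with diclofenac internal standard. Started with H2O2 at 0.5 mM final. Sampled 5 min to 4 h (some compounds to 48 h). RP-UPLC-UV at 306 nm. No-H2O2 control run in parallel. Triplicate.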

In series [5] the test system is Mus musculus. Description: Toxicity in collagen-induced DBA/1J mouse arthritis model assessed as decrease in body weight at 9.7 mg/kg, ip administered daily for 2 weeks starting on day 27 post first immunization measured thrice per week during compound dosing. The format is organism-based. To be noted: in vivo, 336 h. An outline of the steps: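 CIA in male DBA/1J mice (8–9 wk, n = 8/group) from chicken type-II collagen/CFA immunization (day −1, boost day 21). Daily i.p. dosing in 2% DMSO/PBS for 14 days starting day 27. Body weight recorded three times weekly as a general-health indicator, compared with vehicle. Data are mean ± SEM.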

The test system of series [6] is MCF7. Description: Cytotoxicity against human MCF7 cells assessed as decrease in cell viability after 48 hrs by MTS assay. In kind it is functional, cell-based. The procedure, abridged: (§3)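 MCF-7 (DMEM) or NCI-H460 (RPMI), 10% FBS, seeded at 10^4 or 7×10^3 cells/well respectively and attached for 24 h. Exposed to serial compound concentrations for 48 h, then MTS read at 490 nm. DMSO ≤0.4% matched controls. Triplicate. IC50 by non-linear regression.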
A general note: Tetrazolium dyes change colour on reduction, which living cells bring about.

Series [7] relates to MCF7. Description: Cytotoxicity against human MCF7 cells assessed as decrease in cell viability preincubated with H2O2 for 24 hrs followed by cell addition measured after 48 hrs by MTS assay. In kind it is functional, cell-based. An outline of the steps: (§4)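 Compound pre-activated at 125 µM with 1.25 mM H2O2 in DMSO:PBS 1:1, 24 h at 21 °C. Then added to MCF-7 or NCI-H460 cells (24 h attached) for 48 h. Final H2O2 <10 µM. MTS read at 490 nm. Triplicate. IC50 by non-linear regression.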

For series [8], the system named is NCI-H460. As to the kind of experiment: Cytotoxicity against human NCI-H460 cells assessed as decrease in cell viability preincubated with H2O2 for 24 hrs followed by cell addition measured after 48 hrs by MTS assay. The format is functional, cell-based. The procedure, abridged: as §4
Series [9] can be described thus: Kinetic solubility of the compound in DMSO/PBS mixture after 20 hrs by RP-UPLC-UV method. In kind it is physicochemical. To be noted: read-out: Kinetic_solubility. The procedure, abridged:
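100 µM compound in 1% DMSO/PBS pH 7.4, shaken 20 h at 37 °C. Centrifuged to remove insoluble material; supernatant quantified by RP-UPLC-UV at 306 nm. Triplicate.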

A short description of series [10]: Metabolic stability in human plasma at 20 uM after 24 hrs by RP-UPLC-UV method. In kind it is ADME, cell-free. To be noted: read-out: Stability. The procedure, abridged: as §1
Series [11] in a line: Intrinsic clearance in CD1 mouse liver microsomes at 10 uM after 5 to 240 mins by RP-UPLC-UV method. In kind it is ADME, microsome. To be noted: read-out: CLH. An outline of the steps:
(§5)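 Pooled male liver microsomes (human, or CD-1 mouse) in PBS at 37 °C with 10 µM compound. Reaction started with NADPH. Aliquots taken 0–60 min (mouse also 120 and 240 min) and quenched with cold MeCN/diclofenac. Read by RP-UPLC-UV, ln[C] vs time, first order. No-NADPH control run; verapamil (human) or diphenhydramine (mouse) as reference.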
(Microsomes from liver hold many membrane-bound enzymes, among them those of drug oxidation.)

Series [12] is described as follows: Half life in SGF by RP-UPLC-UV method. In kind it is physicochemical. The procedure, abridged:
(§6)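 SGF or SIF (SIF adjusted to pH 7.5) dosed from a 10 mM DMSO stock. Incubated at 37 °C and sampled at 0, 1, 2, 4 and 24 h. Run in triplicate.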

Series [13] in a line: Half life in human plasma at 20 uM by RP-UPLC-UV method. In kind it is ADME, cell-free. An outline of the steps: as §1
Series [14] can be described thus: Chemical stability in PBS/DMSO mixture at pH 7.4 after 24 hrs by RP-UPLC-UV method. The format is physicochemical. To be noted: read-out: Stability.
Series [15] relates to NCI-H460. As to the kind of experiment: Cytotoxicity against human NCI-H460 cells assessed as decrease in cell viability after 48 hrs by MTS assay. The format is functional, cell-based. An outline of the steps:
as §3

Series [16] can be described thus: Intrinsic clearance in human liver microsomes at 10 uM after 5 to 60 mins by RP-UPLC-UV method. The format is ADME, microsome. Conditions: read-out: CLH. An outline of the steps: as §5
Series [17] relates to Mus musculus. As to the kind of experiment: Antiarthritic activity in collagen-induced DBA/1J mouse arthritis model assessed as reduction of macroscopic score at 9.7 mg/kg, ip administered daily for 2 weeks starting on day 27 post first immunization measured thrice per week during compound dosing relative to control. The format is functional, organism-based. The procedure, abridged:
as §2

The nature of series [18]: Prodrug activation in DMSO/PBS mixture assessed as formation of methotrexate at 100 uM after 24 hrs in presence of 0.25 to 10 mM H2O2 by RP-UPLC-MS method. The procedure, abridged:
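Prodrug from 1 mM DMSO stock in PBS pH 7.4 with diclofenac internal standard. Started with H2O2 solutions of 10, 5, 1, 0.5 or 0.25 mM (stock concentrations). Incubated at 37 °C and sampled 5 min to 24 h (48 h for some). RP-UPLC-UV at 306 nm. PBS-only control run. Triplicate.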

The nature of series [19]: Half life in SIF by RP-UPLC-UV method. In kind it is physicochemical. An outline of the steps:
as §6

The nature of series [20]: Half life in PBS/DMSO mixture at pH 7.4 by RP-UPLC-UV method. In kind it is physicochemical.

SMILES strings stand for the structures. Values after ≈ are worked out from the molar mass of the structure shown. Active and inactive are the calls of the source.

A word on the half-life: it is the time needed for the level to fall by half in the phase considered. For `CN(Cc1cnc2nc(N)nc(NC(=O)OCc3ccc(B(O)O)cc3)c2n1)c1ccc(C(=O)N[C@@H](CCC(=O)O)C(=O)O)cc1`, the half-life at 20 µM in [1] was 17 h; in series [13], 70 h. Besides, the outcome with Mus musculus [2], with MCF7 [7], in the series on NCI-H460 [8] and with Mus musculus [17] was Active. Moreover, the remaining at 8 h, 20 µM in [3] is 62%. In addition, the Drug metabolism result in series [4] and in series [18] was “Metabolite detected” in each case. In addition, the Activity entry with Mus musculus [5] is recorded as “Non-Toxic”. Further, the result in the series with MCF7 [6] and in the series with NCI-H460 [15] was inactive. Moreover, the solubility kinetic at 20 h in series [9] turned out to be 87 µM (≈ 55 µg/mL). Further, the remaining at 24 h, 20 µM in [10] stood at 70%. For the same compound, the microsomal CLint at 10 µM in series [11] is 6.4 µL/min/mg; in series [16], 2.2 µL/min/mg. The half-life in series [12] was 8 h; in series [19] it was 239 h; in [20], 238 h. Moreover, the remaining at 24 h in series [14] is over 90%.

For the origin of these results see ChEMBL document CHEMBL4043304, “Synthesis and Evaluation of Hydrogen Peroxide Sensitive Prodrugs of Methotrexate and Aminopterin for the Treatment of Rheumatoid Arthritis” (J Med Chem, 2018).
